We go through 6 compounds from ChEMBL document CHEMBL1268902, “9-Dihydroerythromycin ethers as motilin agonists--developing structure-activity relationships for potency and safety” (Bioorg Med Chem, 2010).

Each structure is given as a SMILES string. In brackets after ≈: the same amount, converted by molar mass.

A short description of series [1]: Induction of contraction in rabbit smooth muscle. The format is functional, tissue-based, Oryctolagus cuniculus, Muscle tissue. The procedure, abridged:
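Rabbit smooth muscle contractility assay; EC50 taken as the concentration giving 50% of maximal possible contraction.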

The next series relates to Streptococcus pneumoniae. In words: Antibacterial activity against erythromycin-sensitive Streptococcus pneumoniae ATCC 6301. The format is functional. The essentials: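 MIC determined by growth inhibition; routine screening used the highly erythromycin-sensitive strain S. pneumoniae ATCC6301.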
A short description of series [2]: Induction of contraction in rabbit smooth muscle at EC90 concentration after three cycles of administration and washout measured after 4th dose. The format is functional, Oryctolagus cuniculus, Muscle tissue. The essentials: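 Rabbit smooth muscle contractility; drug applied at EC90 concentration through three cycles of administration and washout, tachyphylaxis reported as % contractility response then obtained.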

The target in series [3] is T1, hERG (KCNH2) (Homo sapiens, UniProt Q12809). In words: Inhibition of human ERG at 30 uM.
T1 sequence (Q12809 whole entry): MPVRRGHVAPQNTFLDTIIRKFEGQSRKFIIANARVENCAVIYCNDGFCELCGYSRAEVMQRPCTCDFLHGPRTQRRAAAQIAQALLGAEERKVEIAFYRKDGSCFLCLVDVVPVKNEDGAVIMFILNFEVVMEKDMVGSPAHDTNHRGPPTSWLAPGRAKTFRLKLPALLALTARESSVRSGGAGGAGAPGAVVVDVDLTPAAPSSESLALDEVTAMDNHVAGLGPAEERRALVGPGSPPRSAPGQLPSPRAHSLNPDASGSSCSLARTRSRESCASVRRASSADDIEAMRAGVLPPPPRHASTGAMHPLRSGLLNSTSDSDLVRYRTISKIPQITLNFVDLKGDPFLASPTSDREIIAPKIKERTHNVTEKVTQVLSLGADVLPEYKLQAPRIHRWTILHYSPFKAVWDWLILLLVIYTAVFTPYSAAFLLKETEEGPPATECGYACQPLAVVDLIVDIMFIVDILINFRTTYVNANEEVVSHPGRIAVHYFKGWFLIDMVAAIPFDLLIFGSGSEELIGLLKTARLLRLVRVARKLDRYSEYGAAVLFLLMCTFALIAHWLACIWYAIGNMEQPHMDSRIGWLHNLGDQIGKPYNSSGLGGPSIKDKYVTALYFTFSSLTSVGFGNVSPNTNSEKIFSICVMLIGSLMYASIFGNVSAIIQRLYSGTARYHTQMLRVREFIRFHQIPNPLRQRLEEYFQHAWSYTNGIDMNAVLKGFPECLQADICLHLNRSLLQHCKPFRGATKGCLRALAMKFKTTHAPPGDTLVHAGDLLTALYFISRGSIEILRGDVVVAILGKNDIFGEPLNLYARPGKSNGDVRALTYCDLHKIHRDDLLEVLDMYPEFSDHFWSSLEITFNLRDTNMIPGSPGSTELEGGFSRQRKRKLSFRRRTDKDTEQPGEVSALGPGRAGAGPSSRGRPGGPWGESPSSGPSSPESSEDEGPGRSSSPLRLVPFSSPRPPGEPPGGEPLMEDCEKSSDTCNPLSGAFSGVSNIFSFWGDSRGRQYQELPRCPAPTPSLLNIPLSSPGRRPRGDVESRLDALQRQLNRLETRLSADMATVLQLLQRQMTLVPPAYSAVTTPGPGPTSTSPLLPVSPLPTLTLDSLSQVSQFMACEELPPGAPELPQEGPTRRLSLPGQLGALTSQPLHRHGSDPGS
For series [4], the target named is T1, hERG (KCNH2). In words: Inhibition of human ERG at 300 uM.

On to `CC[C@H]1OC(=O)[C@H](C)[C@@H](O[C@H]2C[C@@](C)(OC)[C@@H](O)[C@H](C)O2)[C@H](C)[C@@H](O[C@@H]2O[C@H](C)C[C@H](N(C)C(C)C)[C@H]2O)[C@](C)(O)C[C@@H](C)[C@H](OCCNC(C)=O)[C@H](C)[C@@H](O)[C@]1(C)O`, for which a half-maximal effect in series [1] (EC50) was put at 48 nM. In addition, the MIC (in general, the lowest concentration that inhibits growth of the organism) against Streptococcus pneumoniae was greater than 128 µg/mL. For the same compound, the Activity in series [2] worked out at 94%. Also, the inhibition (usually the share of the control response that was lost under treatment) at 30 µM on hERG (KCNH2) [3] was 47%. Besides, 300 µM produced 73% inhibition against hERG (KCNH2) [4].

`CC[C@H]1OC(=O)[C@H](C)[C@@H](O[C@H]2C[C@@](C)(OC)[C@@H](O)[C@H](C)O2)[C@H](C)[C@@H](O[C@@H]2O[C@H](C)C[C@H](N(C)C(C)C)[C@H]2O)[C@](C)(O)C[C@@H](C)[C@H](OCc2nc[nH]n2)[C@H](C)[C@@H](O)[C@]1(C)O`: the EC50 (in general, the concentration needed to bring the measured effect to its halfway point) in series [1] was found to be 54 nM. In addition, in the series on Streptococcus pneumoniae, the MIC worked out at 128 µg/mL (≈ 151 µM). Besides, the Activity in series [2] came out at 97%. At hERG (KCNH2) [3], this compound displayed an inhibition at 30 µM of 8%. At hERG (KCNH2) [4], this compound registered an inhibition at 300 µM of 40%.

Consider `CC[C@H]1OC(=O)[C@H](C)[C@@H](O[C@H]2C[C@@](C)(OC)[C@@H](O)[C@H](C)O2)[C@H](C)[C@@H](O[C@@H]2O[C@H](C)C[C@H](N(C)C(C)C)[C@H]2O)[C@](C)(O)C[C@@H](C)[C@H](OCCNC=O)[C@H](C)[C@@H](O)[C@]1(C)O`, for which a half-maximal response in series [1] (EC50) required 31 nM. The MIC in the series on Streptococcus pneumoniae is greater than 128 µg/mL. The Activity in series [2] is 100%. Further, the inhibition at 30 µM at hERG (KCNH2) [3] was found to be 8%. In addition, the inhibition at 300 µM against hERG (KCNH2) [4] is 47%.

In the case of `CC[C@H]1OC(=O)[C@H](C)[C@@H](O[C@H]2C[C@@](C)(OC)[C@@H](O)[C@H](C)O2)[C@H](C)[C@@H](O[C@@H]2O[C@H](C)C[C@H](N(C)C(C)C)[C@H]2O)[C@](C)(O)C[C@@H](C)[C@H](OCCNC(=O)c2ccc3[nH]cnc3c2)[C@H](C)[C@@H](O)[C@]1(C)O`, in series [1], the EC50 is 37 nM. Moreover, the MIC in the series with Streptococcus pneumoniae is 128 µg/mL (≈ 135 µM). For the same compound, the Activity in series [2] is on record as 94%. The compound also returned an inhibition at 30 µM against hERG (KCNH2) [3] of 71%. At hERG (KCNH2) [4], this compound returned an inhibition at 300 µM of 100%.

Regarding `CCNC(=O)NCCO[C@@H]1[C@H](C)[C@@H](O)[C@](C)(O)[C@@H](CC)OC(=O)[C@H](C)[C@@H](O[C@H]2C[C@@](C)(OC)[C@@H](O)[C@H](C)O2)[C@H](C)[C@@H](O[C@@H]2O[C@H](C)C[C@H](N(C)C(C)C)[C@H]2O)[C@](C)(O)C[C@H]1C`, in series [1], the EC50 was found to be 100 nM. The compound further came in with an MIC in the series on Streptococcus pneumoniae greater than 128 µg/mL. Further, the Activity in series [2] is reported as 88%. Also, the inhibition at 30 µM on hERG (KCNH2) [3] worked out at 20%. Also, the inhibition at 300 µM at hERG (KCNH2) [4] was determined as 57%.

As to `CC[C@H]1OC(=O)[C@H](C)[C@@H](O[C@H]2C[C@@](C)(OC)[C@@H](O)[C@H](C)O2)[C@H](C)[C@@H](O[C@@H]2O[C@H](C)C[C@H](N(C)C(C)C)[C@H]2O)[C@](C)(O)C[C@@H](C)[C@H](OCCNS(C)(=O)=O)[C@H](C)[C@@H](O)[C@]1(C)O`, a half-maximal effect in series [1] (EC50) was put at 240 nM. In the series on Streptococcus pneumoniae, this compound returned an MIC greater than 128 µg/mL. In series [2], the Activity worked out at 94%. In addition, the inhibition at 30 µM against hERG (KCNH2) [3] stood at 12%. On hERG (KCNH2) [4], this compound had an inhibition at 300 µM of 79%.
